The target of one test is DYRK1A (Homo sapiens, UniProt Q13627). As to the kind of experiment: Human kinome profiling, DYRK1A. The class given is biochemical. The following applies: 100 nmol/L.
In the next test the target is T1, DYRK4 (Homo sapiens, UniProt Q9NR20).
T1 sequence (Q9NR20 1-520): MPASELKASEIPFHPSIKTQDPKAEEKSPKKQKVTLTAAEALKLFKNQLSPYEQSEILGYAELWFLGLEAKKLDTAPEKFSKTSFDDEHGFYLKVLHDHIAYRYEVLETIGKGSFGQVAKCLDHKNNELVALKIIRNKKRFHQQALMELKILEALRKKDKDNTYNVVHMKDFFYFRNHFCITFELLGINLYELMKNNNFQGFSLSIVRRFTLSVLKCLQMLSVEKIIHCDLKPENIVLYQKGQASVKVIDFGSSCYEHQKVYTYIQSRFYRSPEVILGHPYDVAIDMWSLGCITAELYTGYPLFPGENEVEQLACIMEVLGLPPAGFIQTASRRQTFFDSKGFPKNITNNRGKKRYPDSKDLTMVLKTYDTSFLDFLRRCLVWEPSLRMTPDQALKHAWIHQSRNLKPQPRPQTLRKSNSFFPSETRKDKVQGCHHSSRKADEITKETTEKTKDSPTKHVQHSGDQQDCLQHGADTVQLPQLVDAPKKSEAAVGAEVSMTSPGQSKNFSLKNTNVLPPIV
The test is described as follows: Human kinome profiling, DYRK4. The class given is biochemical. In short, it runs like this: (§1)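 Human kinases profiled by commercial providers under their standard protocols; ATP within 15 μmol/L of the apparent KM for each enzyme.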

A further test concerns the target CLK3 (Homo sapiens, UniProt P49761). The test is described as follows: Human kinome profiling, CLK3. The class given is biochemical. In short, it runs like this: as §1
The subject of the next test is intact human islets. The class given is cell-based. The following applies: intact islets of three donors, 1 μmol/L, 6 days. A digest of the protocol: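 Intact islets from three donors received DMSO or 1 μmol/L test compound for 6 days, and expression was averaged geometrically. Fold changes were regressed by five-dimensional least squares against published expression data from sorted α, β, acinar, large-duct, small-duct and uncharacterised islet cells to estimate cell-mass changes. Significance was assessed by randomising the assignment of sorted replicate samples to cell types.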

Test [1] has as its system α-cells of endogenous mouse pancreas. The test is described as follows: α-cell proliferation in endogenous mouse pancreas. The following applies: 0.25 mg/kg/BW i.p. twice a week for 3 weeks. The class given is in vivo.
Another test has as its system primary rat neurons. As to the kind of experiment: Proliferation of primary rat neurons in culture. Format: cell-based.
Test [2] relates to human islet cells (all cell types). The test is described as follows: Proliferation of other cell types in the heterogeneous human islet cell culture. Format: cell-based.

Chain of CLK3 (P49761 whole entry): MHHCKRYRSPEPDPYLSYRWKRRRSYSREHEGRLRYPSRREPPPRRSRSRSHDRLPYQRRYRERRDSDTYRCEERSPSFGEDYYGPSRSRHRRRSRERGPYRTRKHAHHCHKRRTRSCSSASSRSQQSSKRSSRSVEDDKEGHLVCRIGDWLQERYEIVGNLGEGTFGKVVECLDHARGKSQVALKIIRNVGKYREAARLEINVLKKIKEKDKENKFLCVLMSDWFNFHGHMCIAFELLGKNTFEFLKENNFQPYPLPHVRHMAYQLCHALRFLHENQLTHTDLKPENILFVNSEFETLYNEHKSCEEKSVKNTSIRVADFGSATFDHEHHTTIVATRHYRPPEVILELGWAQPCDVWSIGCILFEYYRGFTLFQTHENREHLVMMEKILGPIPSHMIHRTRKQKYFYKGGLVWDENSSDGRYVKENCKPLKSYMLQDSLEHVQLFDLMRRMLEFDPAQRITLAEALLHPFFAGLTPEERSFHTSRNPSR

Take `Nc1ncnc2c1c(I)cn2[C@@H]1O[C@H](CO)[C@@H](O)[C@H]1O` [5-IT, 5-iodotubercidin]: the “remaining activity DYRK1A” value on DYRK1A was less than 10%. The “remaining activity DYRK4” value on DYRK4 (100 nmol/L) was less than 10%. Besides, the IC50 came to 129 nM on DYRK4 (read-out: IC50 DYRK4, ATP within 15 μmol/L of apparent KM) and 195 nM at CLK3 (read-out: IC50 CLK3, ATP within 15 μmol/L of apparent KM). Moreover, the “remaining activity CLK3” value at CLK3 (100 nmol/L) was less than 10%. For the same compound, the “increase in α-cell mass predicted by gene expression results” value with intact human islets (95% CI 4.6–7.5) was 6.1%. The “β-cell mass increase that could account for gene expression changes” value in the test with intact human islets (95% CI 5.8–9.2) was found to be 7.5%. For the same compound, in test [1], the “α-cell proliferation in endogenous mouse pancreas, treated vs nontreated” value was “no significant alterations”. Also, the “effect on primary rat neurons in culture” value with primary rat neurons is listed as “no effect”. Also, the “proliferation of all cell types in the heterogeneous culture system” value in test [2] is “did not induce proliferation of all cell types”.

Source of the values: PMC4878416 (Diabetes, 2016).
